The source made the active and inactive calls. The calls are words filed in the database; no cut-off is given here.
Tests used:
A549 [1] = assay: Cell cycle arrest in human A549 cells assessed as accumulation at G2/M phase at 8 uM after 36 hrs by RNAse A/ PI staining based flow cytometric analysis (reference value: 12.65%); format: functional
In short: (§1)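 A549 cells at 5.0×10^4 per well were grown 12 h at 37 °C. Treatment was 0, 2, 4 or 8 µM for 24 h, or 8 µM for 0, 12, 24 or 36 h. Cells were fixed in 70% ethanol at −20 °C for at least 12 h, then stained in PBS with 0.1 mg/mL RNase A and 5 µg/mL PI. At least 10,000 events per sample were collected by flow cytometry to give G0/G1, S and G2/M percentages.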

A549 [2] = assay: Induction of apoptosis in human A549 cells assessed as late apoptotic cells at 8 uM after 36 hrs by Annexin-V/PI staining based flow cytometry analysis (reference value: 6.55%); format: functional
In short: (§2)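 A549 cells seeded overnight at 37 °C, 5% CO2, then exposed to 0, 2, 4, 8 or 12 µM for 24 h (dose series) or 8 µM for 0, 12, 24, 36 h (time series). Harvested, PBS-washed, stained with Annexin V-FITC and PI in binding buffer 15 min at room temperature in the dark, analysed by flow cytometry; three independent experiments.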

A549 [3] = assay: Inhibition of Wnt/beta-catenin signaling pathway in human A549 cells assessed as reduction in beta-catenin expression in cytoplasm by Western blot analysis; format: cell-based
In short: (§3)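 A549 cells in 6-well plates were lysed in RIPA buffer with protease inhibitors on ice for 30 min and cleared at 4 °C. Protein was quantified by BCA, run on SDS-PAGE and transferred to PVDF. Membranes were blocked with milk, probed with primary antibody (1:1000) overnight at 4 °C, then secondary antibody (1:3000-1:5000) 1 h at RT. Detection by ECL; band densitometry normalised to GAPDH (β-actin also used). Three independent experiments.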

A549 [4] = assay: Antiproliferative activity against human A549 cells assessed as reduction in cell viability after 24 hrs by MTT assay; format: functional, cell-based; conditions: A549, 24 h
A549 [5] = assay: Induction of apoptosis in human A549 cells assessed as low mitochondrial membrane potential at 4 uM after 12 hrs by JC-1 staining-based flow cytometric analysis (reference value: 6.3%); format: functional
A549 [6] = assay: Induction of apoptosis in human A549 cells assessed as reduction in caspase-3 expression at 2 to 8 uM after 24 hrs by Western blot analysis; format: functional, cell-based; in short: as §3
A549 [7] = assay: Induction of apoptosis in human A549 cells assessed as low mitochondrial membrane potential at 12 uM after 12 hrs by JC-1 staining-based flow cytometric analysis (reference value: 6.3%); format: functional
A549 [8] = assay: Cell cycle arrest in human A549 cells assessed as accumulation at G1 phase at 8 uM after 12 hrs by RNAse A/ PI staining based flow cytometric analysis (reference value: 67.69%); format: functional; in short: as §1
Tubulin (Homo sapiens) = Tubulin (Homo sapiens) (UniProt P68371+Q9H4B7+P0DPH7+P68366+Q13509+Q71U36+P04350+Q3ZCM7+P07437+P68363+Q9BQE3+Q6PEY2+Q13885+Q9BVA1+Q9BUF5); assay: Induction of tubulin depolymerization in human A549 cells at 4 to 8 uM after 24 hrs by DAPI staining based fluorescence microscopic analysis; format: cell-based
In short: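 Cells were fixed in 4% paraformaldehyde, permeabilised with 1% Triton, and blocked with 5% BSA. Staining used anti-tubulin (1:200) overnight, then Cy3 anti-mouse IgG (1:1500) 1 h, then DAPI 1 µg/mL. Imaging by confocal microscopy.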

A549 [9] = assay: Cell cycle arrest in human A549 cells assessed as accumulation at G2/M phase at 8 uM after 24 hrs by RNAse A/ PI staining based flow cytometric analysis (reference value: 12.65%); format: functional; in short: as §1
A549 [10] = assay: Induction of apoptosis in human A549 cells assessed as necrotic cells after at 8 uM 12 hrs by Annexin-V/PI staining based flow cytometry analysis (reference value: 2.98%); format: functional; in short: as §2
A549 [11] = assay: Induction of apoptosis in human A549 cells assessed as late apoptotic cells at 8 uM after 24 hrs by Annexin-V/PI staining based flow cytometry analysis (reference value: 6.55%); format: functional; in short: as §2
A549 [12] = assay: Induction of apoptosis in human A549 cells assessed as viable cells at 2 uM after 24 hrs by Annexin-V/PI staining based flow cytometry analysis (reference value: 91.4%); format: functional; conditions: A549, 24 h, read-out: Activity; in short: as §2
A549 [13] = assay: Induction of apoptosis in human A549 cells assessed as viable cells at 8 uM after 24 hrs by Annexin-V/PI staining based flow cytometry analysis (reference value: 88.4%); format: functional; conditions: A549, 24 h, read-out: Activity; in short: as §2
A549 [14] = assay: Induction of apoptosis in human A549 cells assessed as early apoptotic cells at 8 uM after 12 hrs by Annexin-V/PI staining based flow cytometry analysis (reference value: 2.02%); format: functional
A549 [15] = assay: Induction of apoptosis in human A549 cells assessed as increase in late apoptotic cells at 4 to 12 uM after 12 hrs by PI-staining based flow cytometric analysis; format: functional, cell-based
In short: (§4)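 JC-1 staining of A549 cells treated for 12 h. CCCP-treated wells, 20 min at 37 °C, served as positive control. Collected cells were incubated with JC-1 solution at 37 °C for 30 min, washed, and analysed by flow cytometry for the fraction with high ΔΨm and for PI-positive cells. Results are mean ± S.E.M. of three replicates.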

A549 [16] = assay: Induction of apoptosis in human A549 cells assessed as necrotic cells after at 8 uM 36 hrs by Annexin-V/PI staining based flow cytometry analysis (reference value: 2.98%); format: functional; in short: as §2
A549 [17] = assay: Cell cycle arrest in human A549 cells assessed as accumulation at G2/M phase at 4 uM after 24 hrs by RNAse A/ PI staining based flow cytometric analysis (reference value: 9.47%); format: functional; in short: as §1
A549 [18] = assay: Induction of apoptosis in human A549 cells assessed as high mitochondrial membrane potential at 12 uM after 12 hrs by JC-1 staining-based flow cytometric analysis (reference value: 90.6%); format: functional; in short: as §4
A549 [19] = assay: Antitumor activity against ip dosed human A549 cells xenografted in Balb/c mouse assessed as inhibition of tumor volume by measuring fold reduction at 4 mg/kg, ip administered once every two days for 32 days relative to untreated control; format: functional
In short: (§5)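 Female BALB/c nude mice, 5-6 weeks old, injected in the flank with 6×10^6 A549 cells in 0.1 mL ice-cold PBS. After two weeks, tumours averaging 90 mm³ were allocated by volume to 5 groups of n = 8. Drugs in DMSO were given ip once every two days, 16 doses in total; a DMSO vehicle group served as control. Tumour volume (L×S²/2) and body weight were recorded every two days; mice were killed on day 32.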

A549 [20] = assay: Antitumor activity against ip dosed human A549 cells xenografted in Balb/c mouse assessed as inhibition of tumor growth administered once every two days for 32 days measured for every 2 days; format: functional, organism-based; in short: as §5
A549 [21] = assay: Cell cycle arrest in human A549 cells assessed as downregulation of CDK2 expression at 2 to 8 uM by immunoblot analysis; format: functional, cell-based
In short: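 A549 lysates in RIPA buffer with protease inhibitors were run on SDS-PAGE and blotted to PVDF. Membranes were probed overnight at 4 °C with primary antibody at 1:1000, then secondary antibody at 1:3000-1:5000 for 1 h, and detected by ECL. Band intensity was normalised to GAPDH. Results are mean ± S.E.M. from three independent experiments.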

## CC(C)=CC[C@@H](OC(=O)/C=C\C(=O)c1ccc(F)cc1)C1=CC(=O)c2c(O)ccc(O)c2C1=O
A549 [1]
  Activity: 46.55%
A549 [2]
  Activity: 41%
A549 [3]
  inhibition: Dose-dependent effect
A549 [4]
  IC50: 4.37 µM
A549 [5]
  Activity: 27.9%
A549 [6]
  Activity: Active
A549 [7]
  Activity: 58.7%
A549 [8]
  Activity: 55.88%
Tubulin (Homo sapiens)
  Activity: Active
A549 [9]
  Activity: 33.75%
A549 [10]
  Activity: 2.04%
A549 [11]
  Activity: 27.5%
A549 [12]
  viability at 2 µM: 83.7%
A549 [13]
  viability at 8 µM: 37.1%
A549 [14]
  Activity: 8.92%
A549 [15]
  Activity: inactive
A549 [16]
  Activity: 3%
A549 [17]
  Activity: 21.03%
A549 [18]
  Activity: 38.6%
A549 [19]
  fold change (FC): 6
A549 [20]
  Activity: Dose-dependent effect
A549 [21]
  Activity: Active
